ASAP1 inh = ASAP1 ArfGAP inhibition | Q9ULH1 | inhibition, % at 16.5 µM | ASAP1-stimulated ARF1 GTP hydrolysis, GDP FP detection | 360,000 compounds, 0.19% hits; in the data active = inhibition above about 25%;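 also: 0% = vehicle with enzyme and substrate and 100% = no enzyme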
ARFGAP1 inh = inhibitors of rat ARFGAP1; Q62848; Arfgap1-stimulated ARF1 GTP hydrolysis, GDP FP detection; inhibition, % at 16.5 µM; 360,000 compounds, 0.26% hits; AID 651572;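 active = inhibition above a per-plate limit, mean inhibition of low control wells plus 3 SD, cut at about 25% in these data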;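 also: 0% = DMSO wells with enzyme and 100% = wells lacking Arfgap1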
Target sequence (Q62848 1-136 limits assumed): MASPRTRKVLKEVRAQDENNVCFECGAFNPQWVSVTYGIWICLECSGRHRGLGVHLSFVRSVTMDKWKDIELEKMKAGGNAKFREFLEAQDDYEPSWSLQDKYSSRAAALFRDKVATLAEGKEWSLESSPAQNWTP
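Material – truncated rat Arfgap1 GAP domain · Buffer or medium – HEPES-based buffer, pH 7.5 · Reagent – human ARF1(Δ1-17)-GTP substrate · Dosing – 16.5 µM single point, 1.26% DMSO · Schedule – GTP hydrolysis reaction 2 h at 25 °C · Technique – GDP detection by fluorescence polarization · Benchmarks – No-Arfgap1 wells (100%) versus DMSO full-reaction wells (0%) · Repeats – single replicate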
PAFAH2 FP inh = inhibitors of human PAFAH2 | Q99487 | recombinant PAFAH2, FP-rhodamine activity probe, fluorescence polarization | 340,000 compounds, 0.99% hits | inhibition, % at 3.39 µM;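 active = inhibition above the mean over all tested compounds plus 3 SD, cut at about 30% in these data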;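 also: inhibitors block probe labeling of enzyme so polarization drops; 0% = enzyme with DMSO and 100% = wells lacking PAFAH2 protein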
PAFAH1B3 FP inh = inhibitors of human PAFAH1B3 | Q15102 | recombinant PAFAH1B3, FP-rhodamine probe, fluorescence polarization | inhibition, % at 3.39 µM | 340,000 compounds, 0.28% hits | AID 492972;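 active = inhibition above the screen-wide average of all tested compounds plus 3 SD, cut at about 25% in these data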;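 also: 0% = enzyme with DMSO only and 100% = wells lacking PAFAH1B3 protein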
Target sequence (Q15102 whole entry, looked up): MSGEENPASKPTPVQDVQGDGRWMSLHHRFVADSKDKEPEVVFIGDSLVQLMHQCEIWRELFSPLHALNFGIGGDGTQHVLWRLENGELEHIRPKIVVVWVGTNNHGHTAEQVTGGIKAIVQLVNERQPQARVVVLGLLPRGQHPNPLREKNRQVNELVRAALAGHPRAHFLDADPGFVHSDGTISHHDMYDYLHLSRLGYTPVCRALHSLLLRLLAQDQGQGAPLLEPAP
PAFAH1B2 FP inh = PAFAH1B2 (human) inhibition; recombinant PAFAH1B2, FP-rhodamine activity probe, fluorescence polarization; inhibition, % at 3.39 µM; 340,000 compounds, 1.2% hits;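 active = inhibition above the mean of all tested compounds plus 3 SD, cut at about 24% in these data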;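 also: 0% = enzyme with DMSO and 100% = wells lacking PAFAH1B2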
Target sequence (P68402 whole entry, looked up): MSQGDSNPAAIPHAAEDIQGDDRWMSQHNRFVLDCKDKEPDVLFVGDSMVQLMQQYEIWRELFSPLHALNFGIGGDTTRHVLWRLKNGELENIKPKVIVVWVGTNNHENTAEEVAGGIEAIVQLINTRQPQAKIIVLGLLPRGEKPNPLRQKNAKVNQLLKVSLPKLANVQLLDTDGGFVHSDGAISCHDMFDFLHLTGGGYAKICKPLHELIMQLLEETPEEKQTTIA
pPAFAH FP inh = inhibitors of human plasma PAF acetylhydrolase (pPAFAH). recombinant pPAFAH, FP-rhodamine probe fluorescence polarization. inhibition, % at 3.39 µM. 330,000 compounds, 1.5% hits;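 active = inhibition above the mean inhibition across the screen plus 3 SD, cut at about 25% in these data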;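 also: inhibitors block binding of the rhodamine activity-based probe so polarization drops; 0% = enzyme with DMSO and 100% = wells lacking pPAFAH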
pPAFAH confirm = confirmation of human plasma PAF acetylhydrolase (pPAFAH) inhibitors; shares compounds with pPAFAH FP inh; recombinant pPAFAH, FP-Rh probe fluorescence polarization; inhibition, % at 3.39 µM; 2,300 compounds, 72% hits;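 active = mean inhibition of the triplicate above the hit cutoff set for the earlier primary screen, cut at about 25% in these data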;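 also: 0% = enzyme with DMSO and 100% = wells lacking pPAFAH enzyme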
* hit, by the source's call; . = no result shown. In the library only some 2.7% were active in any assay of this set; here they are far more common.

SMILES | ASAP1 inh | ARFGAP1 inh | PAFAH2 FP inh | PAFAH1B3 FP inh | PAFAH1B2 FP inh | pPAFAH FP inh | pPAFAH confirm
O=C(C=Cc1ccco1)c1cc(Cl)ccc1O | 2 | -2 | 6 | 5 | 3 | . | .
COC(=O)[C@@H](Cc1ccccc1)NC(=O)[C@H]1O[C@@H](n2cnc3c(=O)[nH]c(N)nc32)[C@H](O)[C@@H]1O | 14 | -1 | . | . | . | . | .
O=C(O)c1cccc(-c2ccc(/C=N/n3cnc4sc5c(c4c3=O)CCCC5)o2)c1 | . | . | . | . | . | 4 | .
Cc1ccc(SCc2[nH]nc3c2C(c2ccco2)C(C#N)=C(N)O3)cc1 (stereo not drawn) | 12 | -14 | 7 | 14 | 34* | 7 | .
Nc1nc2c(ncn2[C@@H]2O[C@H](C(=O)N[C@@H](Cc3ccccc3)C(=O)NCC3CCCCC3)[C@@H](O)[C@H]2O)c(=O)[nH]1 | -3 | -2 | . | . | . | . | .
CCOCCn1c(=O)c2c(nc3n2CCCN3Cc2ccccc2)n(C)c1=O | 5 | -12 | 1 | 1 | 2 | 42* | 3
CCc1nnc(NC(=O)CC23CC4CC(CC(C4)C2)C3)s1 | -8 | 12 | 7 | 2 | 19 | 4 | .
Cc1cc(C)nc(NNS(=O)(=O)c2ccc(F)c(Cl)c2)n1 | -2 | 7 | 2 | -3 | 1 | 1 | .
Cc1cccc(N=C2NC(=O)/C(=C/C=C/c3ccco3)S2)c1C | 4 | 0 | 48* | 9 | 9 | 71* | 66*
COc1cc(/C=C(\C#N)C(=O)c2ccc(O)c(O)c2)cc(I)c1O | -18 | -5 | 67* | -11 | 86* | 79* | 71*
Cc1ccc(Cl)cc1NC(=O)c1cc2ccccc2cc1O | -8 | -18 | 2 | 4 | 2 | 35* | 14
O=C(O)c1ccccc1N/N=C/c1cc(Br)cc(Br)c1O | -5 | -2 | 35* | 10 | 12 | 41* | 62*
CCOC(=O)c1c(NC(=O)/C=C/C(=O)O)sc(C)c1-c1ccc(Cl)cc1 | 6 | -18 | -3 | 2 | 2 | 44* | 40*
O=C1NN(c2ccc(Br)cc2)C(=O)/C1=C\c1ccc(O)cc1O | 4 | -1 | 24 | 6 | 15 | 37* | 25*
COCCCNc1c2c3c(cccc3[nH]c1=O)C(=O)c1ccccc1-2 | 1 | -4 | 136* | 134* | 109* | 106* | 84*
CC1=Nc2ccccc2/C1=C/c1sc(=N)n(-c2nccs2)c1O | . | . | 24 | 16 | 9 | 56* | 51*
O=C1c2cc(Br)ccc2N(Cc2ccc(Br)cc2)S(=O)(=O)C1c1cc(Cl)c(Cl)cc1[N+](=O)[O-] (stereo not drawn) | . | . | 54* | 20 | 44* | 45* | 55*
N#CCC(=O)c1ccccc1Oc1ccc(Cl)cc1 | 5 | -8 | -7 | 3 | 6 | 25* | .
COC(=O)c1ccc(=O)c2nc3/c(=C/O)c(O)cc(=O)c3[nH]c12 | 1 | -18 | 81* | 66* | 60* | 92* | 91*
C[C@@H]1OC(C2CCCCC2)N(C)[C@H]2C[C@H]3c4[nH]c5c(-c6ccccc6)cccc5c4CCN3C(=O)[C@@H]12 (stereo partly drawn) | 3 | -7 | . | . | . | . | .
CC(C)[C@@H](C)/C=C/[C@@H](C)[C@H]1CC[C@@H]2[C@]1(C)CCC1[C@]23C=C[C@]2(C[C@@H](O)CC[C@]12C)N(c1ncc(C(F)(F)F)cc1Cl)O3 (stereo partly drawn) | 10 | 1 | . | . | . | . | .
CCN(CC)c1ccc(NS(=O)(=O)c2ccc3c(c2)oc(=O)n3C)c(C)c1 | 3 | 5 | -2 | -2 | 2 | 40* | 44*
O=C(Nc1cccc(S(=O)(=O)NC2=NCCC2)c1)c1cc(-c2ccco2)nc2ccccc12 | 15 | 2 | 4 | 8 | 0 | 43* | 22
CCOc1ccc(CCNC(=O)CN2C(=O)NC3(CCCC3)C2=O)cc1OCC | -1 | 13 | 0 | 1 | 0 | -5 | .
COc1ccc(N2CCN(C(=O)COC(=O)c3cccc(S(=O)(=O)Nc4cccc(C)c4)c3)CC2)cc1 | -3 | 6 | 3 | 2 | -4 | 40* | 44*
SMILES | ASAP1 inh | ARFGAP1 inh | PAFAH2 FP inh | PAFAH1B3 FP inh | PAFAH1B2 FP inh | pPAFAH FP inh | pPAFAH confirm
Cc1cc(NS(=O)(=O)c2ccc(Nc3nc(-c4sc(N)nc4C)cs3)cc2)no1 | . | . | 79* | 55* | 36* | 46* | 42*
COc1ccccc1NS(=O)(=O)c1ccc(C)c(C(N)=O)c1 | 2 | 0 | 3 | 3 | -2 | 58* | 1
Cc1[nH]n(-c2ccccc2)c(=O)c1/C=N/NC(=O)c1ccc(O)cc1O | . | . | -1 | 18 | 12 | 11 | .
CN(C(=O)c1cccnc1)c1nnc(-c2cccnc2)s1 | -6 | 8 | 0 | -4 | 2 | 42* | 3
O=C(NCCS(=O)(=O)c1ccc(Br)cc1)c1ccccc1 | 8 | 2 | -9 | 7 | 6 | 3 | .
Nc1nc(SCc2ccccc2)n[nH]1 | -1 | 3 | 0 | -4 | 2 | 47* | 1
CCOC(=O)N1CCN(C(=O)c2ccc3c(=O)n4c(nc3c2)CCCCC4)CC1 | 2 | 5 | . | . | . | 56* | 1
CCOC(=O)COc1cc2c(C(=O)OCC)c(C)oc2cc1Br | -11 | 15 | 1 | 4 | 5 | 8 | .
Cc1ccc(/C(O)=C2/C(=O)C(=O)N(CC(=O)O)C2c2ccc([N+](=O)[O-])cc2)cc1 (stereo not drawn) | 9 | -6 | 1 | 6 | 7 | 37* | 5
CN(C(=O)CC1C(=O)NCCN1Cc1ccc(F)c(F)c1)C1CCOCC1 (stereo not drawn) | 6 | -11 | 3 | -1 | 2 | 59* | 2
Cc1[nH]n2c(=O)c3c(nc2c1-c1cccc2ccccc12)CCC3 | -3 | 8 | 10 | 4 | -1 | 6 | .
Cc1ccc(C)c(N2C(=N)S/C(=C\c3ccc(-c4ccccc4C(=O)O)o3)C2=O)c1 | -13 | -7 | 19 | 6 | 5 | 22 | .
CCOC(=O)C1=C[C@@H](C(C)(C)C)N(S(=O)(=O)c2ccc(C)cc2)[C@H]1c1ccc(Cl)c(Cl)c1 | 8 | 4 | . | . | . | . | .
CCC(C)NCCOCCOc1ccc(Cl)c2ccccc12 (stereo not drawn) | -8 | -4 | 2 | 3 | 1 | 0 | .
COc1ccc(CN2C[C@H](COCc3ccccc3)Oc3cccc(Oc4ccc(C(C)C)cc4)c3S2(=O)=O)cc1 | -4 | -11 | . | . | . | . | .
Oc1c(Br)cc(/C=N/NC(=S)NCc2ccco2)cc1Br | 5 | 1 | 22 | -2 | 15 | 41* | 57*
CC(Oc1ccc(-c2ccccc2)cc1)C(=O)N/N=C/c1cccnc1 (stereo not drawn) | -2 | 14 | 0 | 4 | 0 | -7 | .
NC(=O)c1ncn([C@@H]2O[C@H](C(=O)N[C@H](Cc3ccccc3)C(=O)N3CCN(CC(=O)Nc4ccccn4)CC3)[C@@H](O)[C@H]2O)n1 | -16 | 7 | . | . | . | . | .
Clc1cccc(-c2ccc(C3Nc4cccc5cccc(c45)N3)o2)c1 | . | . | -9 | 31* | 25* | 39* | 38*
